Measurements reported in ChEMBL document CHEMBL5356993, “Novel pyrazolo[3,4-d]pyrimidine derivatives: design, synthesis, anticancer evaluation, VEGFR-2 inhibition, and antiangiogenic activity” (RSC Med Chem, 2023).
pIC50: −log10 of the molar value.

Assays:
[1] = test system: MDA-MB-468; test: Cytotoxicity against human MDA-MB-468 cells assessed as cell growth inhibition incubated for 72 hrs by MTT assay; format: functional, cell-based; settings: MDA-MB-468, 72 h
[2] = Cytotoxicity against human MCF-10A cells assessed as cell growth inhibition incubated for 72 hrs by MTT assay
[3] = test system: T47D; test: Antiproliferative activity against human T47D cells assessed as cell growth inhibition at 10 uM incubated for 48 hrs by SRB assay relative to control; format: functional; settings: read-out: GI
In short: (§1)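 Cells pre-incubated 24 h at 37°C, 5% CO2, then exposed to compound (DMSO stock diluted in medium with 50 µg/mL gentamicin) for 48 h. Adherent cells fixed with cold TCA (final 10%, 60 min, 4°C); suspension cells fixed with 16% TCA final. Stained with 0.4% SRB in 1% acetic acid for 10 min, dye solubilized in 10 mM Trizma base, absorbance read at 515 nm. Growth calculated against time-zero and untreated control plates.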

[4] = test system: SNB-19; test: Antiproliferative activity against human SNB-19 cells assessed as cell growth inhibition at 10 uM incubated for 48 hrs by SRB assay relative to control; format: functional; settings: read-out: GI; in short: as §1
[5] = test system: MOLT-4; test: Antiproliferative activity against human MOLT-4 cells assessed as cell growth inhibition at 10 uM incubated for 48 hrs by SRB assay relative to control; format: functional; settings: read-out: GI
[6] = test system: A549; test: Antiproliferative activity against human A549 cells assessed as cell growth inhibition at 10 uM incubated for 48 hrs by SRB assay relative to control; format: functional; settings: read-out: GI
[7] = test system: SK-OV-3; test: Antiproliferative activity against human SK-OV-3 cells assessed as cell growth inhibition at 10 uM incubated for 48 hrs by SRB assay relative to control; format: functional; settings: read-out: GI
In short: (§2)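 Cells plated in 96-well plates at […] cells/well and preincubated 24 h at 37 °C, 5% CO2. Time-zero plates were TCA-fixed. Compound was diluted in medium with 50 µg/mL gentamicin and cells exposed for 48 h. Adherent cells fixed with 10% final TCA; suspension cells with 16% final TCA. Plates stained with 0.4% SRB in 1% acetic acid, dye solubilized in 10 mM Trizma, absorbance read at 515 nm. Percent growth calculated against time-zero and control.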

[8] = test system: SW-620; test: Antiproliferative activity against human SW620 cells assessed as cell growth inhibition at 10 uM incubated for 48 hrs by SRB assay relative to control; format: functional; settings: read-out: GI; in short: as §1
[9] = test system: EKVX; test: Antiproliferative activity against human EKVX cells assessed as cell growth inhibition at 10 uM incubated for 48 hrs by SRB assay relative to control; format: functional; settings: read-out: GI
[10] = test system: KM12; test: Antiproliferative activity against human KM12 cells assessed as cell growth inhibition at 10 uM incubated for 48 hrs by SRB assay relative to control; format: functional; settings: read-out: GI; in short: as §2
[11] = Selectivity index, ratio of IC50 for human MCF-10A cells to IC50 for human MDA-MB-468 cells; settings: MCF-10A cells versus MDA-MB-468 cells
[12] = test system: SK-MEL-28; test: Antiproliferative activity against human SK-MEL-28 cells assessed as cell growth inhibition at 10 uM incubated for 48 hrs by SRB assay relative to control; format: functional; settings: read-out: GI; in short: as §2
[13] = test system: OVCAR-8; test: Antiproliferative activity against human OVCAR-8 cells assessed as cell growth inhibition at 10 uM incubated for 48 hrs by SRB assay relative to control; format: functional; settings: read-out: GI
[14] = test system: HCT-116; test: Antiproliferative activity against human HCT-116 cells assessed as cell growth inhibition at 10 uM incubated for 48 hrs by SRB assay relative to control; format: functional; settings: read-out: GI
[15] = test system: U-251; test: Antiproliferative activity against human U-251 cells assessed as cell growth inhibition at 10 uM incubated for 48 hrs by SRB assay relative to control; format: functional; settings: read-out: GI; in short: as §1
[16] = test system: NCI-H23; test: Antiproliferative activity against human NCI-H23 cells assessed as cell growth inhibition at 10 uM incubated for 48 hrs by SRB assay relative to control; format: functional; settings: read-out: GI
[17] = test system: MDA-MB-468; test: Antiproliferative activity against human MDA-MB-468 cells assessed as cell growth inhibition at 10 uM incubated for 48 hrs by SRB assay relative to control; format: functional; settings: read-out: GI
[18] = test system: HL-60(TB); test: Antiproliferative activity against human HL-60(TB) cells assessed as cell growth inhibition at 10 uM incubated for 48 hrs by SRB assay relative to control; format: functional; settings: read-out: GI
In short: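 Cells were plated at […] cells/well and preincubated 24 h at 37°C, 5% CO2, with time-zero plates TCA-fixed. Compound was diluted from DMSO stock in medium with 50 µg/mL gentamicin, then exposed for 48 h. Settled suspension cells were fixed with 80% TCA (final 16%), stained with 0.4% SRB and solubilized in 10 mM Trizma, A515. Growth was taken relative to Tz and control.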

[19] = test system: COLO 205; test: Antiproliferative activity against human COLO 205 cells assessed as cell growth inhibition at 10 uM incubated for 48 hrs by SRB assay relative to control; format: functional; settings: read-out: GI
[20] = test system: ACHN; test: Antiproliferative activity against human ACHN cells assessed as cell growth inhibition at 10 uM incubated for 48 hrs by SRB assay relative to control; format: functional; settings: read-out: GI
[21] = test system: Malme-3M; test: Antiproliferative activity against human Malme-3M cells assessed as cell growth inhibition at 10 uM incubated for 48 hrs by SRB assay relative to control; format: functional; settings: read-out: GI
[22] = Selectivity index, ratio of IC50 for human MCF-10A cells to IC50 for human T47D cells; settings: MCF-10A cells versus T47D cells
[23] = test system: SK-MEL-5; test: Antiproliferative activity against human SK-MEL-5 cells assessed as cell growth inhibition at 10 uM incubated for 48 hrs by SRB assay relative to control; format: functional; settings: read-out: GI; in short: as §2
[24] = target: Vascular endothelial growth factor receptor 2 (Homo sapiens, UniProt P35968); test: Inhibition of VEGFR-2 (unknown origin) incubated for 45 mins by Kinase-Glo Max assay
[25] = test system: IGROV-1; test: Antiproliferative activity against human IGROV-1 cells assessed as cell growth inhibition at 10 uM incubated for 48 hrs by SRB assay relative to control; format: functional; settings: read-out: GI
[26] = test system: K562; test: Antiproliferative activity against human K562 cells assessed as cell growth inhibition at 10 uM incubated for 48 hrs by SRB assay relative to control; format: functional; settings: read-out: GI
[27] = test system: OVCAR-4; test: Antiproliferative activity against human OVCAR-4 cells assessed as cell growth inhibition at 10 uM incubated for 48 hrs by SRB assay relative to control; format: functional; settings: read-out: GI
[28] = test system: T47D; test: Cytotoxicity against human T47D cells assessed as cell growth inhibition incubated for 72 hrs by MTT assay; format: functional, cell-based
[29] = test system: UACC-62; test: Antiproliferative activity against human UACC-62 cells assessed as cell growth inhibition at 10 uM incubated for 48 hrs by SRB assay relative to control; format: functional; settings: read-out: GI; in short: as §1
[30] = test system: MDA-MB-468; test: Induction of apoptosis in human MDA-MB-468 cells assessed as early apoptotic cells at IC50 incubated for 24 hrs by Annexin V/PI staining based flow cytometry (reference value: 0.52 %); format: functional
[31] = test system: MDA-MB-468; test: Induction of cell cycle arrest in human MDA-MB-468 cells assessed as decrease in cell population at G0 to G1 phase at IC50 incubated for 24 hrs by RNase/PI staining based flow cytometry relative to control; format: functional; design: scale not given: the % may be the effect or the level left
[32] = test system: MDA-MB-468; test: Induction of cell cycle arrest in human MDA-MB-468 cells assessed as accumulation of cells at G2/M phase at IC50 incubated for 24 hrs by RNase/PI staining based flow cytometry (reference value: 16.13 %); format: functional

Sequence of Vascular endothelial growth factor receptor 2 (P35968 whole entry): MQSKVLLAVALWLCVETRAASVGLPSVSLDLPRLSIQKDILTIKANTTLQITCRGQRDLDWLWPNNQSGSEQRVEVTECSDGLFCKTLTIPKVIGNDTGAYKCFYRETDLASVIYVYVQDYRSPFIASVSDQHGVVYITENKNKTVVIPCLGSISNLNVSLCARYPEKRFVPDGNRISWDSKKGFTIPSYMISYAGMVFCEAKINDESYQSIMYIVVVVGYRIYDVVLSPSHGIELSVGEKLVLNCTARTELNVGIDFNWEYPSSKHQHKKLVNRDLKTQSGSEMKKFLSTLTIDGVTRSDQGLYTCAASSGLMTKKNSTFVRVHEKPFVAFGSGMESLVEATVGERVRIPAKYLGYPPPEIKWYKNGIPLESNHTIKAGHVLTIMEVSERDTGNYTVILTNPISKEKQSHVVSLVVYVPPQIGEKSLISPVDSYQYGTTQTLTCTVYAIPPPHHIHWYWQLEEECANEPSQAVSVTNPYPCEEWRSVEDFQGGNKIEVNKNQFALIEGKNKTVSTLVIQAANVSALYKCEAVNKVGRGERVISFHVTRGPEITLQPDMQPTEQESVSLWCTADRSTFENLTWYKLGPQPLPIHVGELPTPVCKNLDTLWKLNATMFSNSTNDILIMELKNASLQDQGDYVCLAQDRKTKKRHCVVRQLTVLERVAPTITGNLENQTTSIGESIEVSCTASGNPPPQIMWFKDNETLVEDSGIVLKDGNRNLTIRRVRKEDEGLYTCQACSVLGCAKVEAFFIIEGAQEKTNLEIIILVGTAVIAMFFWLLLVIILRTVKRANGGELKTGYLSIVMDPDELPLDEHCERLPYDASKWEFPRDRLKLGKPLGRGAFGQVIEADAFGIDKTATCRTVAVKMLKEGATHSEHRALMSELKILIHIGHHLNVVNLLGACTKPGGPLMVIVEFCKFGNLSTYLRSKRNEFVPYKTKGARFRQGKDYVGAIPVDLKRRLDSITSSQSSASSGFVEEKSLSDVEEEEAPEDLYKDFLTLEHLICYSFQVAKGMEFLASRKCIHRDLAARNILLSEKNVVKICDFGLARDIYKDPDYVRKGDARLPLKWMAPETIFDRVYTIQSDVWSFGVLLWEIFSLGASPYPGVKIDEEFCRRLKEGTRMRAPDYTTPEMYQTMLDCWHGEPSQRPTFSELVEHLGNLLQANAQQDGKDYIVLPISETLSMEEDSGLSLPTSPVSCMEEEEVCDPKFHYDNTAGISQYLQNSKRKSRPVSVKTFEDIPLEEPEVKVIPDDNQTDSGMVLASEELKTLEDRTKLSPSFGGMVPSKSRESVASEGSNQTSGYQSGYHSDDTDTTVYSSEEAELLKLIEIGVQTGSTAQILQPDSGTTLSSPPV

Row | SMILES | pIC50 [1] | IC50 at 72 h [2] [µM] | inhibition of growth at 10 µM [3] [%] | inhibition of growth at 10 µM [4] [%] | inhibition of growth at 10 µM [5] [%] | inhibition of growth at 10 µM [6] [%] | inhibition of growth at 10 µM [7] [%] | inhibition of growth at 10 µM [8] [%] | inhibition of growth at 10 µM [9] [%] | inhibition of growth at 10 µM [10] [%] | selectivity ratio [11] | inhibition of growth at 10 µM [12] [%] | inhibition of growth at 10 µM [13] [%] | inhibition of growth at 10 µM [14] [%] | inhibition of growth at 10 µM [15] [%] | inhibition of growth at 10 µM [16] [%] | inhibition of growth at 10 µM [17] [%] | inhibition of growth at 10 µM [18] [%] | inhibition of growth at 10 µM [19] [%] | inhibition of growth at 10 µM [20] [%] | also measured
1 | Cc1nc2c(cnn2-c2ccccc2)c(=O)n1-c1ccc(NC(=O)c2ccccc2)cc1 | 4.57 | 55.5 | 72.4 | 23.6 | 68.1 | 28.9 | 19 | < 15 | 65.7 | 24.7 | 2.05 | < 15 | 38.4 | 41.9 | < 15 | 45.5 | 71 | 18.5 | 20.2 | 36.7 | inhibition of growth at 10 µM [21]: 29.8%; selectivity ratio [22]: 1.56; inhibition of growth at 10 µM [23]: 76.2%; pIC50 [24]: 6.75; inhibition of growth at 10 µM [25]: < 15%; inhibition of growth at 10 µM [26]: 66.8%; inhibition of growth at 10 µM [27]: 53.2%; pIC50 [28]: 4.45; inhibition of growth at 10 µM [29]: 36.8%
2 | Cc1ccc(C(=O)Nc2ccc(-n3c(C)nc4c(cnn4-c4ccccc4)c3=O)cc2)cc1 | 4.80 | 58.2 | 65.4 | 17.9 | 65.7 | 34.2 | < 15 | < 15 | 69.5 | 22.5 | 3.63 | 19.3 | 23.2 | 48.5 | < 15 | 46.5 | 78.9 | 48.6 | 22.6 | 38.2 | inhibition of growth at 10 µM [21]: 32.3%; inhibition of growth at 10 µM [23]: 93%; pIC50 [24]: 6.58; inhibition of growth at 10 µM [25]: 28.4%; inhibition of growth at 10 µM [26]: 68.8%; inhibition of growth at 10 µM [27]: 50.2%; inhibition of growth at 10 µM [29]: 39.2%
3 | Cc1nc2c(cnn2-c2ccccc2)c(=O)n1-c1ccc(NC(=O)c2ccc(F)cc2)cc1 | 5.48 | 22.8 | 82 | 19.6 | 94.6 | 45 | < 15 | 23.5 | 69.8 | 35.9 | 6.81 | 16.2 | 36.3 | 51.7 | 18.9 | 49.8 | 85.5 | 57.5 | 37.7 | 39 | Activity [30]: 15.85%; inhibition of growth at 10 µM [21]: 31.6%; selectivity ratio [22]: 4.75; inhibition of growth at 10 µM [23]: > 100%; pIC50 [24]: 7.20; inhibition of growth at 10 µM [25]: 26.5%; inhibition of growth at 10 µM [26]: 72.8%; Activity [31]: 10.43%; inhibition of growth at 10 µM [27]: 59.9%; Activity [32]: 9.12%; pIC50 [28]: 5.32; inhibition of growth at 10 µM [29]: 36.9%
4 | Cc1nc2c(cnn2-c2ccccc2)c(=O)n1-c1ccc(NC(=O)c2ccc(Cl)cc2)cc1 | 4.97 | 34.6 | 72.5 | 16.3 | 30.7 | 26.1 | < 15 | 17.3 | 68.5 | 19.2 | 3.24 | 17.1 | 43.4 | 44.5 | < 15 | 47.2 | 84.3 | 48.1 | 18.8 | 32.6 | inhibition of growth at 10 µM [21]: 33.3%; selectivity ratio [22]: 1.72; inhibition of growth at 10 µM [23]: 80.3%; pIC50 [24]: 6.70; inhibition of growth at 10 µM [25]: 21.3%; inhibition of growth at 10 µM [26]: 61.3%; inhibition of growth at 10 µM [27]: 53.9%; pIC50 [28]: 4.70; inhibition of growth at 10 µM [29]: 32.2%
